Results reported in PubChem BioAssay AID2465 (Broad Institute, 2010).
The whole screen tested about 24,000 compounds, of which fewer than 10 were called active. Rule as the data show it: active = caspase activation above about 5.9%; inconclusive = no clear call, values can overlap the other calls; inactive = below about 2.2%. Not all results are given here.

assay: A1 inhibitors via caspase activation, primary screen, cell-based, luminescence, HTS, two replicates (AID 2465); settings: MEF A1-2A-BIM cells, caspase-Glo luminescence, 3 h; active compounds read high; percent of clofoctol response, DMSO zero; concentration not given here
Summary of the method: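 system = A1-2A-BIM-expressing MEF cells | quantity = 2500 MEF cells/well | dosing = 50 nL compound per well, pinned | schedule = overnight cell settling, then 3 h compound exposure, 37 °C | signal = luminescence from DEVD-luciferin Caspase-Glo reagent, 1:1 in 50 mM HEPES, 1 h RT | read-out = Caspase-3/7 activation, seen as rise in luminescence signal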

Caspase activation, inactive:
C[C@@H]1CCCCO[C@H](CN(C)Cc2ccc(C(F)(F)F)cc2)[C@@H](C)CN([C@@H](C)CO)C(=O)c2cc(NC(=O)c3ccncc3)ccc2O1 -0.085%, C[C@@H]1CCCCO[C@@H](CN(C)S(=O)(=O)c2ccc(F)cc2)[C@@H](C)CN([C@@H](C)CO)C(=O)c2cc(NC(=O)Nc3ccc4c(c3)OCO4)ccc2O1 -0.312%, C[C@H]1CN([C@@H](C)CO)C(=O)Cc2cc(NC(=O)Cn3cnnn3)ccc2O[C@H]1CN(C)CC1CC1 -0.754%, Cc1ccc(S(=O)(=O)N(C)C[C@H]2OCCCC[C@H](C)Oc3ccc(N(C)C)cc3C(=O)N([C@H](C)CO)C[C@@H]2C)cc1 0.228%, C[C@@H]1CN([C@H](C)CO)C(=O)c2cc(NS(=O)(=O)c3ccccc3)ccc2O[C@H]1CN(C)S(=O)(=O)c1cccs1 -0.323%, COc1ccc(S(=O)(=O)Nc2ccc3c(c2)C(=O)N([C@H](C)CO)C[C@@H](C)[C@@H](CN(C)CC2CCCCC2)O3)cc1 -0.24%, CC(C)NC(=O)N(C)C[C@@H]1Oc2ccc(NC(=O)Cn3cnnn3)cc2CC(=O)N([C@H](C)CO)C[C@H]1C 1.87%, COc1cc(OC)c(/C=N/NC(=O)CCCCCCC(=O)Nc2ccccc2O)c(OC)c1 -0.41%, C[C@@H]1CCCCO[C@@H](CN(C)Cc2ccncc2)[C@@H](C)CN([C@H](C)CO)C(=O)c2cc(NS(=O)(=O)c3cccs3)ccc2O1 -0.367%, C[C@@H]1CN([C@H](C)CO)C(=O)Cc2cc(NC(=O)Nc3ccc4c(c3)OCO4)ccc2O[C@H]1CN(C)Cc1ccc(C(F)(F)F)cc1 1.47%, COc1ccc(S(=O)(=O)N(C)C[C@@H]2OCCCC[C@H](C)Oc3ccc(NC(=O)Nc4ccccc4)cc3C(=O)N([C@@H](C)CO)C[C@H]2C)cc1 0.213%, C[C@@H]1CN([C@@H](C)CO)C(=O)CCCn2nncc2CO[C@H]1CN(C)C(=O)CCCN(C)C -0.0755%, COc1ccc(NC(=O)Nc2ccc3c(c2)C(=O)N([C@@H](C)CO)C[C@@H](C)[C@@H](CN(C)S(=O)(=O)c2ccc(C)cc2)OCCCC[C@H](C)O3)cc1 -0.213%, COc1ccc(S(=O)(=O)Nc2ccc3c(c2)CC(=O)N([C@@H](C)CO)C[C@H](C)[C@@H](CN(C)Cc2ccc(C(=O)O)cc2)O3)cc1 1%, C[C@H](CO)N1C[C@H](C)[C@@H](CN(C)Cc2ccc(-c3ccccc3)cc2)Oc2ccc(NC(=O)CCCN(C)C)cc2CC1=O 0.389%, C[C@@H]1CCCCO[C@@H](CN(C)C(=O)C2CCCCC2)[C@H](C)CN([C@H](C)CO)C(=O)c2cc(NC(=O)CCC(F)(F)F)ccc2O1 -0.546%, COc1ccc(S(=O)(=O)N(C)C[C@@H]2Oc3ccc(NC(=O)C4CC4)cc3CC(=O)N([C@@H](C)CO)C[C@H]2C)cc1 -0.0568%, C[C@@H]1CN([C@H](C)CO)C(=O)c2cc(NC(=O)NC3CCCCC3)ccc2O[C@@H](C)CCCCO[C@H]1CN(C)C(=O)Nc1ccccc1 -0.462%, C[C@H](CO)N1C[C@H](C)[C@@H](CN(C)Cc2ccc(C(=O)O)cc2)OCCCC[C@H](C)Oc2ccc(NC(=O)c3ccccc3)cc2C1=O -0.0294%, Cc1noc(C)c1NC(=O)Nc1ccc2c(c1)CC(=O)N([C@@H](C)CO)C[C@@H](C)[C@H](CN(C)C(=O)NC1CCCCC1)O2 -0.291%, Cc1ccc(S(=O)(=O)Nc2ccc3c(c2)C(=O)N([C@@H](C)CO)C[C@@H](C)[C@@H](CN(C)Cc2ccc(C(F)(F)F)cc2)OCCCC[C@@H](C)O3)cc1 0.898%, CNC[C@H]1OCCCC[C@H](C)Oc2ccc(NS(=O)(=O)c3ccc(Cl)cc3)cc2C(=O)N([C@@H](C)CO)C[C@@H]1C -0.41%, COc1ccc(NC(=O)N(C)C[C@@H]2Oc3ccc(NC(=O)CCN4CCOCC4)cc3C(=O)N([C@@H](C)CO)C[C@H]2C)cc1 0.238%, C[C@@H]1CCCCO[C@H](CN(C)Cc2ccccc2)[C@H](C)CN([C@H](C)CO)C(=O)c2cc(NS(=O)(=O)c3ccc(Cl)cc3)ccc2O1 -0.0813%, C[C@H](CO)N1C[C@H](C)[C@H](CN(C)S(=O)(=O)c2ccccc2)Oc2c(NC(=O)CCCCCC(=O)Nc3ccccc3N)cccc2C1=O -0.28%, C[C@H](CO)N1C[C@H](C)[C@H](CN(C)S(C)(=O)=O)Oc2ccc(NC(=O)c3ccncc3)cc2CC1=O -0.8%, C[C@H]1CN([C@@H](C)CO)C(=O)CCCn2cc(nn2)CO[C@H]1CN(C)C(=O)Nc1cccc(C(F)(F)F)c1 -0.271%, COc1ccc(NC(=O)Nc2ccc3c(c2)C(=O)N([C@@H](C)CO)C[C@H](C)[C@@H](CN(C)C(=O)Nc2cccc4ccccc24)OCCCC[C@@H](C)O3)cc1 0.279%, C[C@H](CO)N1C[C@H](C)[C@@H](CN(C)S(=O)(=O)c2ccccc2)Oc2ccc(NC(=O)Nc3ccc(F)cc3)cc2CC1=O -0.112%, C[C@@H]1CN([C@H](C)CO)C(=O)c2cc(NC(=O)C3CCCCC3)ccc2O[C@H]1CN(C)C(=O)Nc1ccccc1 -0.382%, C[C@H]1CN([C@@H](C)CO)C(=O)CCCn2cc(nn2)CO[C@@H]1CN(C)C(=O)Nc1ccccc1 0.231%, COc1ccc(NC(=O)N(C)C[C@@H]2Oc3ccc(NS(=O)(=O)c4ccc(Cl)cc4)cc3C(=O)N([C@H](C)CO)C[C@@H]2C)cc1 0.258%, C[C@@H]1CN([C@@H](C)CO)C(=O)CCCn2cc(nn2)CO[C@@H]1CN(C)Cc1ccccc1C(=O)O 0.264%, O=C(CCCCC(=O)N/N=C/c1ccc[nH]1)NO -0.0327%, COc1ccc(NC(=O)N(C)C[C@H]2OCCCC[C@@H](C)Oc3ccc(NS(=O)(=O)c4ccc(F)cc4)cc3C(=O)N([C@@H](C)CO)C[C@@H]2C)cc1 -0.991%, COC(=O)CCCCCCC(=O)N/N=C/c1cccs1 0.382%, C[C@H](CO)N1C[C@H](C)[C@H](CN(C)C(=O)Nc2cccc3ccccc23)OCCCC[C@H](C)Oc2ccc(NC(=O)Nc3ccc4c(c3)OCO4)cc2C1=O 0.835%, Cc1noc(C)c1S(=O)(=O)Nc1ccc2c(c1)C(=O)N([C@@H](C)CO)C[C@H](C)[C@H](CN(C)CC1CCCCC1)OCCCC[C@H](C)O2 -0.748%, C[C@@H]1CN([C@@H](C)CO)C(=O)c2cc(NS(=O)(=O)c3cccs3)ccc2O[C@@H](C)CCCCO[C@@H]1CN(C)C(=O)NC1CCCCC1 -0.476%, Cc1ccc(S(=O)(=O)N(C)C[C@H]2Oc3c(NC(=O)c4ccc(-c5nccs5)cc4)cccc3C(=O)N([C@H](C)CO)C[C@H]2C)cc1 -0.882%, Cc1ccc(S(=O)(=O)N(C)C[C@H]2OCCCC[C@@H](C)Oc3ccc(NC(=O)NC4CCCCC4)cc3C(=O)N([C@H](C)CO)C[C@@H]2C)cc1 -0.124%, C[C@@H]1CN([C@H](C)CO)C(=O)c2cc(NC(=O)Nc3ccc(F)cc3)ccc2O[C@@H]1CN(C)Cc1ccc(Cl)c(Cl)c1 0.0143%, C[C@H]1CN([C@@H](C)CO)C(=O)c2cccc(NS(=O)(=O)c3cccs3)c2O[C@H]1CN(C)Cc1ccc(C(=O)Nc2ccccc2N)cc1 -0.485%, C[C@@H]1CN([C@H](C)CO)C(=O)Cc2cc(NC(=O)Nc3ccc4c(c3)OCO4)ccc2O[C@@H]1CN(C)Cc1ccc(C(=O)Nc2ccccc2N)cc1 -1.67%, O=C(CCCCCC(=O)N/N=C/c1ccc[nH]1)NO -0.622%, C[C@@H]1CCCCO[C@@H](CN(C)Cc2ccc3c(c2)OCO3)[C@@H](C)CN([C@@H](C)CO)C(=O)c2cc(NC(=O)C3CCCCC3)ccc2O1 1.06%, Cc1noc(C)c1NC(=O)N(C)C[C@@H]1OCCCC[C@H](C)Oc2ccc(NC(=O)NC3CCCCC3)cc2C(=O)N([C@H](C)CO)C[C@H]1C -1.23%, Cc1noc(C)c1S(=O)(=O)N(C)C[C@H]1OCCCC[C@@H](C)Oc2ccc(NC(=O)c3ccccc3)cc2C(=O)N([C@@H](C)CO)C[C@H]1C 0.679%, C[C@@H]1CCCCO[C@@H](CN(C)Cc2ccncc2)[C@H](C)CN([C@H](C)CO)C(=O)c2cc(NC(=O)NC3CCCCC3)ccc2O1 0.887%, C[C@@H]1CCCCO[C@@H](CN(C)C(=O)C2CCCCC2)[C@H](C)CN([C@H](C)CO)C(=O)c2cc(NC(=O)c3ccccc3)ccc2O1 -0.0371%, CNC[C@@H]1Oc2ccc(NC(=O)C3CCCCC3)cc2CC(=O)N([C@@H](C)CO)C[C@H]1C -2%, Cc1noc(C)c1NC(=O)Nc1ccc2c(c1)CC(=O)N([C@@H](C)CO)C[C@H](C)[C@H](CN(C)S(=O)(=O)c1c(C)noc1C)O2 -0.264%, C[C@@H]1CN([C@H](C)CO)C(=O)Cc2cc(NC(=O)C3CCCCC3)ccc2O[C@H]1CN(C)S(=O)(=O)c1ccc(Cl)cc1 -0.597%, Cc1noc(C)c1NC(=O)N(C)C[C@H]1OCCCC[C@H](C)Oc2ccc(NC(=O)Cc3ccccc3)cc2C(=O)N([C@H](C)CO)C[C@@H]1C -0.000815%
